Source: ChEMBL document CHEMBL3045336, “Synthesis of 1-triazolyl-4-trimethylsilyl-2-butanol and 1-triazolyl-5-trimethylsilyl-2-pentanol derivatives and an investigation of their fungicidal activities” (Chem Pharm Bull (Tokyo), 2003)
Converted amounts (≈) assume the structure as drawn.

Assays:
Blumeria hordei = assay: Fungicidal activity against Blumeria graminis f. sp. hordei infested first-leaf stage of barley seedlings assessed as growth inhibition applied as spray after 10 days under green house conditions; type: functional; details: 240 h
Pyricularia grisea = assay: Fungicidal activity against Magnaporthe oryzae assessed as mycelial growth inhibition after 7 days; type: functional, organism-based, Pyricularia oryzae
Procedure, shortened: (§1)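 Mycelial agar discs (4 mm) placed on potato dextrose agar plates containing test compound and incubated at 25 °C. Pyricularia oryzae was incubated for 7 d and Rhizoctonia solani for 3 d.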

Rhizoctonia solani = assay: Fungicidal activity against Rhizoctonia solani assessed as mycelial growth inhibition after 3 days; type: functional, organism-based; procedure, shortened: as §1

Compound C[Si](C)(C)CCCC(O)(Cn1cncn1)c1ccccc1 (configuration not stated) has an MIC (Blumeria hordei) of 3 µg/mL (≈ 9.89 µM), an IC50 (Pyricularia grisea) greater than 10 ppm and an IC50 (Rhizoctonia solani) greater than 1 ppm.
With C[Si](C)(C)CCCC(O)(Cn1cncn1)c1ccc(F)cc1F (configuration not stated) the MIC (Blumeria hordei) was 1 µg/mL (≈ 2.95 µM), the IC50 (Pyricularia grisea) was 0.89 ppm and the IC50 (Rhizoctonia solani) was 0.01 ppm.
C[Si](C)(C)CCC(O)(Cn1cncn1)c1ccc(F)cc1 (configuration not stated) showed an MIC (Blumeria hordei) of 3 µg/mL (≈ 9.76 µM), an IC50 (Pyricularia grisea) of 10 ppm and an IC50 (Rhizoctonia solani) greater than 1 ppm.
In the case of C[Si](C)(C)CC(O)(Cn1cncn1)c1ccc(F)cc1 (configuration not stated) [SIMECONAZOLE], the MIC (Blumeria hordei) is reported as 0.3 µg/mL (≈ 1.02 µM), the IC50 (Pyricularia grisea) is reported as 1.09 ppm and the IC50 (Rhizoctonia solani) is reported as 0.04 ppm.
Work on C[Si](C)(C)CCCC(O)(Cn1cncn1)c1ccc(F)cc1 (configuration not stated) yielded an MIC (Blumeria hordei) of 3 µg/mL (≈ 9.33 µM), an IC50 (Pyricularia grisea) greater than 3 ppm and an IC50 (Rhizoctonia solani) of 0.42 ppm.
With C[Si](C)(C)CCCC(O)(Cn1cncn1)c1ccc(Cl)cc1 (configuration not stated) the MIC (Blumeria hordei) was 1 µg/mL (≈ 2.96 µM), the IC50 (Pyricularia grisea) was greater than 3 ppm and the IC50 (Rhizoctonia solani) was 0.61 ppm.
C[Si](C)(C)CCC(O)(Cn1cncn1)c1ccc(F)cc1F (configuration not stated) was tested, and the MIC (Blumeria hordei) was 0.3 µg/mL (≈ 0.922 µM), the IC50 (Pyricularia grisea) was 3.1 ppm and the IC50 (Rhizoctonia solani) was 0.12 ppm.
Cc1ccc(C(O)(CC[Si](C)(C)C)Cn2cncn2)cc1 (configuration not stated) was tested, and the MIC (Blumeria hordei) was greater than 3 µg/mL, the IC50 (Pyricularia grisea) was greater than 10 ppm and the IC50 (Rhizoctonia solani) was greater than 1 ppm.
With C[Si](C)(C)CCC(O)(Cn1cncn1)c1ccc(Cl)cc1Cl (configuration not stated) the MIC (Blumeria hordei) was 0.3 µg/mL (≈ 0.837 µM), the IC50 (Pyricularia grisea) was 2.57 ppm and the IC50 (Rhizoctonia solani) was 0.05 ppm.
C[Si](C)(C)CCCC(O)(Cn1cncn1)c1ccc(Cl)c(Cl)c1 (configuration not stated) gave an MIC (Blumeria hordei) greater than 3 µg/mL, an IC50 (Pyricularia grisea) greater than 10 ppm and an IC50 (Rhizoctonia solani) of 1.94 ppm.
C[Si](C)(C)CCC(O)(Cn1cncn1)c1ccccc1 (configuration not stated) gave an MIC (Blumeria hordei) of 3 µg/mL (≈ 10.4 µM), an IC50 (Pyricularia grisea) greater than 10 ppm and an IC50 (Rhizoctonia solani) greater than 1 ppm.
C[Si](C)(C)CCC(O)(Cn1cncn1)c1ccc(Cl)cc1 (configuration not stated) showed an MIC (Blumeria hordei) of 3 µg/mL (≈ 9.26 µM), an IC50 (Pyricularia grisea) greater than 10 ppm and an IC50 (Rhizoctonia solani) greater than 1 ppm.
Compound COc1ccc(C(O)(CC[Si](C)(C)C)Cn2cncn2)cc1 (configuration not stated) has an MIC (Blumeria hordei) greater than 3 µg/mL, an IC50 (Pyricularia grisea) greater than 10 ppm and an IC50 (Rhizoctonia solani) greater than 1 ppm.
C[Si](C)(C)CCC(O)(Cn1cncn1)c1ccc(Br)cc1 (configuration not stated) gave an MIC (Blumeria hordei) of 3 µg/mL (≈ 8.14 µM), an IC50 (Pyricularia grisea) greater than 10 ppm and an IC50 (Rhizoctonia solani) greater than 1 ppm.
